Experiments:
Assay type in all cases: functional
5637 = test: Anticancer activity against human 5637 cells assessed as cell growth inhibition measured after 72 hrs by DAPI staining based analysis
Summary of the method: (§1)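 Cells were seeded and, after 24 h, DNA content was read as T0. Cells were then exposed to varying drug concentrations for a further 72 h (T72). Fixed cells were DAPI-stained and DNA content measured by automated imaging. T72 values were normalized to T0. GI50 is the concentration giving 50% growth inhibition between T0 and Ymax, obtained by curve fitting.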

A2780 [1] = test: Anticancer activity against human A2780 cells assessed as cell growth inhibition measured after 72 hrs by DAPI staining based analysis; summary of the method: as §1
CGTH-W-1 = test: Anticancer activity against human CGTH-W-1 cells assessed as cell growth inhibition measured after 72 hrs by DAPI staining based analysis
Summary of the method: (§2)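 Cells were seeded, and DNA content at 24 h after seeding (T0) was read by imaging of fixed, DAPI-stained cells. Cells were then exposed to a range of drug concentrations for a further 72 h (T72) and DNA content was read again. T72 values were normalized to T0, and GI50 was taken from curve fits as the concentration giving 50% growth inhibition relative to T0 and Ymax.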

COLO-320-HSR [2] = test: Anticancer activity against human COLO 320HSR cells assessed as cell growth inhibition measured after 72 hrs by DAPI staining based analysis; summary of the method: as §2
H4 = test: Anticancer activity against human H4 cells assessed as cell growth inhibition measured after 72 hrs by DAPI staining based analysis
Summary of the method: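 Cells seeded, DAPI-stained DNA content of fixed cells read by imaging 24 h after seeding (T0), and again after a further 72 h exposure to a range of drug concentrations (T72). T72 values were normalized to T0. Curve fits gave the concentration producing 50% growth inhibition relative to T0 and Ymax (GI50).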

MC-CAR = test: Anticancer activity against human MC-CAR cells assessed as cell growth inhibition measured after 72 hrs by DAPI staining based analysis
MDA-MB-231 = test: Anticancer activity against human MDA-MB-231 cells assessed as cell growth inhibition measured after 72 hrs by DAPI staining based analysis
MDA-MB-453 = test: Anticancer activity against human MDA-MB-453 cells assessed as cell growth inhibition measured after 72 hrs by DAPI staining based analysis
[3] = Anticancer activity against human RDES cells assessed as cell growth inhibition measured after 72 hrs by DAPI staining based analysis; settings: RD-ES
RPMI-6666 = test: Anticancer activity against human RPMI-6666 cells assessed as cell growth inhibition measured after 72 hrs by DAPI staining based analysis
SiHa = test: Anticancer activity against human SiHa cells assessed as cell growth inhibition measured after 72 hrs by DAPI staining based analysis
SNU-387 = test: Anticancer activity against human SNU-387 cells assessed as cell growth inhibition measured after 72 hrs by DAPI staining based analysis
SNU-5 = test: Anticancer activity against human SNU-5 cells assessed as cell growth inhibition measured after 72 hrs by DAPI staining based analysis
SW-620 [4] = test: Anticancer activity against human SW620 cells assessed as cell growth inhibition measured after 72 hrs by DAPI staining based analysis
T47D = test: Anticancer activity against human T47D cells assessed as cell growth inhibition measured after 72 hrs by DAPI staining based analysis
UACC-257 = test: Anticancer activity against human UACC-257 cells assessed as cell growth inhibition measured after 72 hrs by DAPI staining based analysis
A2780 [5] = test: Anticancer activity against human A2780 cells assessed as cell doubling measured for 72 hrs by DAPI staining based analysis
[6] = Anticancer activity against human A7 cells assessed as cell doubling measured for 72 hrs by DAPI staining based analysis
ACHN = test: Anticancer activity against human ACHN cells assessed as cell doubling measured for 72 hrs by DAPI staining based analysis
Capan-2 = test: Anticancer activity against human Capan-2 cells assessed as cell doubling measured for 72 hrs by DAPI staining based analysis
COLO-320-HSR [7] = test: Anticancer activity against human COLO 320HSR cells assessed as cell doubling measured for 72 hrs by DAPI staining based analysis
HCC70 = test: Anticancer activity against human HCC70 cells assessed as cell doubling measured for 72 hrs by DAPI staining based analysis
HT-29 [8] = test: Anticancer activity against human HT-29 cells assessed as cell doubling measured for 72 hrs by DAPI staining based analysis
HT-3 = test: Anticancer activity against human HT-3 cells assessed as cell doubling measured for 72 hrs by DAPI staining based analysis
MIA PaCa-2 = test: Anticancer activity against human MIA PaCa-2 cells assessed as cell doubling measured for 72 hrs by DAPI staining based analysis
NCI-H157 = test: Anticancer activity against human NCI-H157 cells assessed as cell doubling measured for 72 hrs by DAPI staining based analysis
NCI-H2170 = test: Anticancer activity against human NCI-H2170 cells assessed as cell doubling measured for 72 hrs by DAPI staining based analysis
NCI-H2171 = test: Anticancer activity against human NCI-H2171 cells assessed as cell doubling measured for 72 hrs by DAPI staining based analysis
OVCAR-4 = test: Anticancer activity against human OVCAR-4 cells assessed as cell doubling measured for 72 hrs by DAPI staining based analysis
SK-LMS-1 = test: Anticancer activity against human SK-LMS-1 cells assessed as cell doubling measured for 72 hrs by DAPI staining based analysis
SK-MEL3 = test: Anticancer activity against human SK-MEL3 cells assessed as cell doubling measured for 72 hrs by DAPI staining based analysis
SNU1 = test: Anticancer activity against human SNU1 cells assessed as cell doubling measured for 72 hrs by DAPI staining based analysis
SW1463 = test: Anticancer activity against human SW1463 cells assessed as cell doubling measured for 72 hrs by DAPI staining based analysis
SW-620 [9] = test: Anticancer activity against human SW620 cells assessed as cell doubling measured for 72 hrs by DAPI staining based analysis
SW684 = test: Anticancer activity against human SW684 cells assessed as cell doubling measured for 72 hrs by DAPI staining based analysis
SW 962 = test: Anticancer activity against human SW 962 cells assessed as cell doubling measured for 72 hrs by DAPI staining based analysis
T-24 = test: Anticancer activity against human T24 cells assessed as cell doubling measured for 72 hrs by DAPI staining based analysis
THP-1 = test: Anticancer activity against human THP-1 cells assessed as cell doubling measured for 72 hrs by DAPI staining based analysis
HCT-116 = test: Antitumor activity against human HCT-116 cells in xenograft model assessed as difference between median time to endpoint time of treated versus control group at 62.5 mg/kg
HT-29 [10] = test: Antitumor activity against human HT-29 cells in xenograft model assessed as tumor growth delay at 62.5 mg/kg relative to control
A549 = test: Antitumor activity against human A549 cells in xenograft model assessed as tumor growth delay at 62.5 mg/kg relative to control

What does the source list for CC(C)Oc1ccc(C(=O)N[C@H](CNC(=O)CN(C)C)Cc2ccc(-c3cn4cccc([C@H](C)O)c4n3)cc2)cc1Cl [GSK-923295A]?
GI50 5637: 23 nM; GI50 (A2780 [1]): 13 nM; GI50 (CGTH-W-1): 30 nM; GI50 (COLO-320-HSR [2]): 153 nM; GI50 (H4): 31 nM; GI50 (MC-CAR): 86 nM; GI50 (MDA-MB-231): 5020 nM; GI50 (MDA-MB-453): 27 nM; GI50 [3]: 63 nM; GI50 (RPMI-6666): 88 nM; GI50 (SiHa): 29 nM; GI50 (SNU-387): 32 nM; GI50 (SNU-5): 88 nM; GI50 (SW-620 [4]): 47 nM; GI50 (T47D): 29 nM; GI50 (UACC-257): 32 nM; Activity (A2780 [5]): 1.62; Activity [6]: 2.17; Activity (ACHN): 2.51; Activity (Capan-2): 1.89; Activity (COLO-320-HSR [7]): 3.25; Activity (HCC70): 1.35; Activity (HT-29 [8]): 4.33; Activity (HT-3): 1.95; Activity (MIA PaCa-2): 3.72; Activity (NCI-H157): 2.6; Activity (NCI-H2170): 1.69; Activity (NCI-H2171): 1.39; Activity (OVCAR-4): 2.94; Activity (SK-LMS-1): 2.84; Activity (SK-MEL3): 1.11; Activity (SNU1): 2.64; Activity (SW1463): 1.22; Activity (SW-620 [9]): 2.91; Activity (SW684): 1.13; Activity (SW 962): 2.46; Activity (T-24): 1.57; Activity (THP-1): 1.38; Time (HCT-116): -2.8 days; Activity (HT-29 [10]): 6%; Activity (A549): 11%

Reference: ChEMBL document CHEMBL5705890, “Antitumor activity of an allosteric inhibitor of centromere-associated protein-E” (Proc Natl Acad Sci U S A, 2010)
